pIC50, pKi: −log10 of the molar value.

The target of assay [1] is T1, Caspase-3 (Homo sapiens, UniProt P42574).
T1 sequence (P42574 whole entry): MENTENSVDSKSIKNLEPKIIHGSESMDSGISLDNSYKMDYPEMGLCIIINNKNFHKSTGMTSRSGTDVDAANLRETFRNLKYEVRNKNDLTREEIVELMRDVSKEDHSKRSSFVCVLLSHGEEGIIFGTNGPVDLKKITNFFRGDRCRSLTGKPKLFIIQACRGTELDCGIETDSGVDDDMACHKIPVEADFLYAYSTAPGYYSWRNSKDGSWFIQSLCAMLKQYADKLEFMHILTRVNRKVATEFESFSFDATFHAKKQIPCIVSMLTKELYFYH
The assay can be described thus: Inhibition of recombinant human caspase-3.

The target of assay [2] is Caspase-8 (Homo sapiens, UniProt Q14790). Description: Inhibitory activity against Caspase-8. To be noted: read-out: Ki app. The essentials: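 Recombinant full-length human caspase 8, ~10 units/assay, in Na+MOPS pH 7.5 with 10% glycerol, 0.25 mM EDTA and 5 mM β-mercaptoethanol. Substrate 10 μM Ac-IETD-AMC. Fluorescence at 360/460 nm, 30 °C, 5% final DMSO. Compounds screened at a single dose (typically 5–50 μM), then full IC50 curves for actives.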

Assay [3] deals with T2, Caspase-1 (Homo sapiens, UniProt P29466).
T2 sequence (P29466 whole entry): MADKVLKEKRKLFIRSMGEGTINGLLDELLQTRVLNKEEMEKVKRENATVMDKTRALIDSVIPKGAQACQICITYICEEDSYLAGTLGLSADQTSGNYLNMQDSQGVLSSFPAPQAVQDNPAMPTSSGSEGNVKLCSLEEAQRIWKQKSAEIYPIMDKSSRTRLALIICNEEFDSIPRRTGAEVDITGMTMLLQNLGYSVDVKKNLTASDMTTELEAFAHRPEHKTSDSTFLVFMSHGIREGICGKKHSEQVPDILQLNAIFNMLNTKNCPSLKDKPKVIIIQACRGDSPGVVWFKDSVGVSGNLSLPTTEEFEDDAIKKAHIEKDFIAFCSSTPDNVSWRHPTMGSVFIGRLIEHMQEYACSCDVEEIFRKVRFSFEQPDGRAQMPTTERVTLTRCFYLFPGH
The assay can be described thus: Inhibitory activity against caspase-1. Conditions: read-out: Ki app. Summed up: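 Recombinant full-length human caspase 1, ~10 units/assay, in 25 mM K+HEPES pH 7.5 with 10% sucrose, 0.1% CHAPS and 5 mM β-mercaptoethanol. Substrate 10 μM Ac-YVAD-AMC. AMC read at 360/460 nm, 30 °C, with 5% final DMSO. Single-dose screen (typically 5–50 μM), followed by IC50 curves for active compounds.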

In assay [4] the target is T3, Caspase-2 (Homo sapiens, UniProt P42575).
T3 sequence (P42575 whole entry): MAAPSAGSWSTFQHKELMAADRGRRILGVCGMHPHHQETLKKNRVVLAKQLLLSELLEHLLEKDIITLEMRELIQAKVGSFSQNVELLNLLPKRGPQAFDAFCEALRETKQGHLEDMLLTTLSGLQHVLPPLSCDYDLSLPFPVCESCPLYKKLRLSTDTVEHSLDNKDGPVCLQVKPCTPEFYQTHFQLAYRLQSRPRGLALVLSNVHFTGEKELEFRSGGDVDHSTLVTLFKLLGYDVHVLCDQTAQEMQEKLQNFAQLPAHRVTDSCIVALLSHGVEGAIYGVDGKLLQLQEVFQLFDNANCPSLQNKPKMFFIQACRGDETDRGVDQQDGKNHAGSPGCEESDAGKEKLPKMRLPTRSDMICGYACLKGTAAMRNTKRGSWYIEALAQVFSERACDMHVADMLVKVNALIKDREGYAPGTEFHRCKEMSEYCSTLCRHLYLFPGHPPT
The assay can be described thus: Inhibitory activity against caspase-2. Conditions: read-out: Ki app. Summed up:
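Recombinant full-length human caspase 2 (~10 units/assay) in 50 mM sodium acetate pH 6.2 with 10% glycerol, 0.25 mM EDTA and 5 mM β-mercaptoethanol. Substrate 25 μM Ac-VDVAD-AMC. Fluorescence at 360/460 nm, 30 °C, final DMSO 5%. Compounds screened at a single dose (typically 5–50 μM), then full IC50 curves where activity was seen.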

The target in assay [5] is T4, Caspase-4 (Homo sapiens, UniProt P49662).
T4 sequence (P49662 whole entry): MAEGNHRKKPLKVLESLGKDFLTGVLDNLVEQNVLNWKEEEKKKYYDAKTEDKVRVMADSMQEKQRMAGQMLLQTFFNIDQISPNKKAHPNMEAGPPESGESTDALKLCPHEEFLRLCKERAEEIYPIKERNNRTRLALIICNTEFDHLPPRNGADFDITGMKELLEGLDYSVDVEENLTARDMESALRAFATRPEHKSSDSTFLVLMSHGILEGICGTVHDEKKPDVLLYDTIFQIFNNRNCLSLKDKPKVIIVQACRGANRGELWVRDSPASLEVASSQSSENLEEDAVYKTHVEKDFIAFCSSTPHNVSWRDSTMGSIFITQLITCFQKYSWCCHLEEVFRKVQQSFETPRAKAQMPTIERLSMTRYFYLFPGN
Description: Inhibitory activity against caspase-4. To be noted: read-out: Ki app. Summed up:
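Recombinant full-length human caspase 4, ~10 units/assay, in potassium acetate pH 5.8 with 1 mM EDTA, 10% sucrose, 0.1% CHAPS and 5 mM β-mercaptoethanol. Substrate 100 μM Ac-LEED-AMC. Read at 360/460 nm, 30 °C, 5% final DMSO. Single-dose screen (typically 5–50 μM), then IC50 curves for actives.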

The target in assay [6] is T5, Caspase-9 (Homo sapiens, UniProt P55211).
T5 sequence (P55211 whole entry): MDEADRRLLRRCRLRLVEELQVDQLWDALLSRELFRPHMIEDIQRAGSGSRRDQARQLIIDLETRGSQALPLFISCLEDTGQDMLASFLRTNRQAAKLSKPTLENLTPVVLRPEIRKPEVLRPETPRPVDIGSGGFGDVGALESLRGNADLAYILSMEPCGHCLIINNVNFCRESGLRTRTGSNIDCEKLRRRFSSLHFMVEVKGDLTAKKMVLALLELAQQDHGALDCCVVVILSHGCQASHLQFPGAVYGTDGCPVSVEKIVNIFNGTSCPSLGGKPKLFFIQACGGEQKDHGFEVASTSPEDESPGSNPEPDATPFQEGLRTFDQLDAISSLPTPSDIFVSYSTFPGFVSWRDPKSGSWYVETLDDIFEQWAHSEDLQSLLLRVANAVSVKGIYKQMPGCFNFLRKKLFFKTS
The assay can be described thus: Inhibitory activity against Caspase-9. Conditions: read-out: Ki app.

In assay [7] the target is T1, Caspase-3. Description: Inhibitory activity against caspase-3. To be noted: read-out: Ki app. The essentials:
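Recombinant full-length human caspase 3 or 7, ~10 units/assay (1 unit = 1 pmol AMC/min). Substrate 10 μM Ac-DEVD-AMC. AMC fluorescence at 360/460 nm, 30 °C, with 5% final DMSO. Single-dose screen (typically 5–50 μM), then IC50 curves; repeated IC50s had CVs typically <30%.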

Assay [8] concerns Jurkat (Homo sapiens). Description: In vitro inhibition of Jurkat cell apoptosis at 10 uM of compound.
Assay [9] deals with Jurkat (Homo sapiens). The assay can be described thus: In vitro inhibition of Jurkat cell apoptosis at 50 uM of compound.

Caspase-8, sequence (Q14790 217-374 limits assumed): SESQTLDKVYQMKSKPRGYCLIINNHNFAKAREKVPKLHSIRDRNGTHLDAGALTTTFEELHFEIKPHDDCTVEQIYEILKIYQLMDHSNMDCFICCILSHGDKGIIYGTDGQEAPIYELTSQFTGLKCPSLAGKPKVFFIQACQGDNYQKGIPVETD
Caspase-8, sequence (Q14790 385-479 limits assumed): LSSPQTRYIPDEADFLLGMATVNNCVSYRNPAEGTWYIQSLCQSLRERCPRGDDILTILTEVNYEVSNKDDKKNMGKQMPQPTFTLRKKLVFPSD

Regarding `CN(CC1CCCN1S(=O)(=O)c1ccc2c(c1)C(=O)C(=O)N2)c1ccccc1` (stereo not drawn), the negative-log IC50 (pIC50) in [1] is 5.26. The pKi is under 4.30 in assay [2]; under 4.30 in [3]; 4.96 in [4]; under 4.30 in [5]; under 4.30 in assay [6]; 4.92 in assay [7].
For the compound `COC[C@@H]1CCCN1S(=O)(=O)c1ccc2c(c1)C(=O)C(=O)N2`, the Inhibition was found to be 22% in [8] and 54% in assay [9]. Also, in [1], the negative logarithm of the IC50 (pIC50) was 6.92. Moreover, the negative-log Ki (pKi) in assay [2] was under 4.60; in assay [3], under 4.60; in assay [4], under 4.60; in assay [5] it was under 4.60; in [6] it was 5.96; in assay [7] it was 7.22.
For the compound `O=C1Nc2ccc(S(=O)(=O)N3CCC[C@H]3CNc3ccccc3)cc2C1=O`, the Inhibition in assay [8] came to 8%; in [9], 61%. Besides, the pIC50 in [1] is 7.51. Further, the pKi in assay [2] is 4.10; in [3], 4.68; in [4] it was 5.19; in assay [5], 4.52; in [6], 6.07; in assay [7] it was 7.72.
Consider `O=C1C(=O)N(Cc2ccccc2)c2ccc(S(=O)(=O)N3CCC[C@H]3COc3ccccc3)cc21`, for which the Inhibition is listed as 27% in [8] and 47% in assay [9]. Further, in assay [1], the pIC50 was 8.60. Further, the negative logarithm of the Ki (pKi) in assay [2] is under 5.30; in [3], under 5.30; in assay [4] it was 5.40; in [5], under 5.30; in assay [6], 6.92; in assay [7], 8.92.
For `O=C1Nc2ccc(S(=O)(=O)N3CCC[C@H]3COc3ccccc3)cc2C1=O`, the Inhibition in [8] is recorded as 51%; in [9] it was 82%. The pIC50 in assay [1] was 7.36. The pKi was 4.31 in [2]; 4.77 in [3]; 5.31 in [4]; 4.48 in assay [5]; 5.92 in [6]; 7.82 in assay [7].

For orientation: pIC50 means −log10 of the IC50, conventionally taken in molar units. The pKi is −log10 of the Ki, conventionally taken in molar units. Usually Inhibition stands for how much of the control response was suppressed.
